Results published in PMC11327602 (Heliyon, 2024).
“And” between values parts separate entries of the source, which are not always exact repeats. Equal entries are not always repeated.

Legend:
[1] = DPPH free radical scavenging activity; conditions: for IC50: read-out: DPPH scavenging IC50
[2] = molecular target: jack bean urease (Canavalia ensiformis, UniProt P07374); assay: Urease inhibition assay; assay type: biochemical; conditions: for IC50: Enzyme (SEM ±) J.B Urease, IC50, mean ± SEM, 3 experiments
[3] = ABTS method; conditions: for IC50: read-out: ABTS scavenging IC50
[4] = molecular target: α-Glucosidase (Saccharomyces cerevisiae, UniProt P53341); assay: α-Glucosidase inhibition assay; assay type: biochemical
Method in brief: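 Test compound (200–800 μg/mL) pre-incubated 5 min at 37 °C with 2 % w/v starch (sucrose) solution in 0.2 M Tris buffer, pH 8.0. 5 mM p-nitrophenyl-α-D-glucopyranoside added intermittently, then α-glucosidase (1 U/mL), 40 min at 35 °C. Stopped with […]; absorbance read at 405 nm. % inhibition = (control − sample)/control × 100; samples above 50 % taken to IC50.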

[5] = molecular target: Bacillus Pasteurii urease (Sporosarcina pasteurii, UniProt P41020); assay: Urease inhibition assay; assay type: biochemical; conditions: Enzyme (SEM ±) B.P Urease, IC50, mean ± SEM, 3 experiments
[6] = Superoxide anion scavenging assay; conditions: for IC50: read-out: superoxide anion scavenging IC50

α-Glucosidase, sequence (P53341 whole entry): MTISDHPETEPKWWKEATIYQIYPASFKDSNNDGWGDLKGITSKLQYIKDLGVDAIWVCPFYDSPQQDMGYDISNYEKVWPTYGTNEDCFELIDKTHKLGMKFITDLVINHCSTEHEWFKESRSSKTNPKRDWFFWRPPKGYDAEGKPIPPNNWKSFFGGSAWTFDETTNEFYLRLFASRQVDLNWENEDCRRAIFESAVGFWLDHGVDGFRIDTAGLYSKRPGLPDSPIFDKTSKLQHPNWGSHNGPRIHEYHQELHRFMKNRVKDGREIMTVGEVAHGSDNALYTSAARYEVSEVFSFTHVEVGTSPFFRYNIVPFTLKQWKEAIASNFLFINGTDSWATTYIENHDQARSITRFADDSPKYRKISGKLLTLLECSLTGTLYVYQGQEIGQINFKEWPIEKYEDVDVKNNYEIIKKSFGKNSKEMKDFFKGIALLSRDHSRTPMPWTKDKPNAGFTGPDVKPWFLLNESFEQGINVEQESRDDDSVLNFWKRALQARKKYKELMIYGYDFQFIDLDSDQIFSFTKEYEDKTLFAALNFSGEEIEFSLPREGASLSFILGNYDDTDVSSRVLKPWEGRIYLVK
jack bean urease, sequence (P07374 whole entry, looked up): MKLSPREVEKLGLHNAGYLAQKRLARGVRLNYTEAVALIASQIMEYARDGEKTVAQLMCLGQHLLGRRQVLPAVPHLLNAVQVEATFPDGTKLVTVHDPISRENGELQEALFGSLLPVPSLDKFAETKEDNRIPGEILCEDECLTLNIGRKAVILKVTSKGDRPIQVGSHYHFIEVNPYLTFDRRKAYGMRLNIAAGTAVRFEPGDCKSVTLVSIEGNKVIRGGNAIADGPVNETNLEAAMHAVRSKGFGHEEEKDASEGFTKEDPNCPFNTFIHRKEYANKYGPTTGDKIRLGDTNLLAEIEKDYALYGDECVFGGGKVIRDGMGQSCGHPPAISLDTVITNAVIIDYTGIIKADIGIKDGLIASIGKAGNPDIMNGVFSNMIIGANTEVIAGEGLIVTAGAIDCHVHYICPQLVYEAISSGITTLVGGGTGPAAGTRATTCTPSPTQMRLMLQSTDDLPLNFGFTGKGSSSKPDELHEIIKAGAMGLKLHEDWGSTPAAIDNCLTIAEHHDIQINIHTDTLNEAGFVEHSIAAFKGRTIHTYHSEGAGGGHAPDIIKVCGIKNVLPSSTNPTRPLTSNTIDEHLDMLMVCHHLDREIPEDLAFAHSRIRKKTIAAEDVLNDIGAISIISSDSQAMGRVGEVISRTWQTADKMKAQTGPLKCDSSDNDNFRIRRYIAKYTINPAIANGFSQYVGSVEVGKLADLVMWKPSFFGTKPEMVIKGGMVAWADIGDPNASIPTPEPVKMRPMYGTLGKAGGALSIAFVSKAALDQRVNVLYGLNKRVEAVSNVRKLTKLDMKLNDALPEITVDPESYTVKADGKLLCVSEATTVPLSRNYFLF
Bacillus Pasteurii urease, sequence (P41020 whole entry): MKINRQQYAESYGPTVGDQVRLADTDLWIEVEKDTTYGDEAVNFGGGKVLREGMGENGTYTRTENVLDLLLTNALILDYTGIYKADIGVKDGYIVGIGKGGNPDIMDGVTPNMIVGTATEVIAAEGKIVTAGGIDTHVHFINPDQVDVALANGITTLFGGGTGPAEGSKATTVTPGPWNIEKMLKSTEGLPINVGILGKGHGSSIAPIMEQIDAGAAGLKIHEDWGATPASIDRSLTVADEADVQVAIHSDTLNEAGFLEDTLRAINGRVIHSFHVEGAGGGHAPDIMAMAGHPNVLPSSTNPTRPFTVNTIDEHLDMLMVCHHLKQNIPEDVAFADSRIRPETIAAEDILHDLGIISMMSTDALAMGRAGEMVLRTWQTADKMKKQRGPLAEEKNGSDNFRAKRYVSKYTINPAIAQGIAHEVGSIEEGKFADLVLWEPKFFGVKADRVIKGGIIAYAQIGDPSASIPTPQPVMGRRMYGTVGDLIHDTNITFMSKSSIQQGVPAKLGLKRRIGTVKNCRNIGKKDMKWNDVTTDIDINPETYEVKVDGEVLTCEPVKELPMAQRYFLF
Bacillus Pasteurii urease, sequence (P41021 whole entry partner): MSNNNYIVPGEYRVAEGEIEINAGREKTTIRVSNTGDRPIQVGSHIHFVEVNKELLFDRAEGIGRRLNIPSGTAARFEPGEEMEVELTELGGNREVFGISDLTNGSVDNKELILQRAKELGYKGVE
Bacillus Pasteurii urease, sequence (P41022 whole entry partner): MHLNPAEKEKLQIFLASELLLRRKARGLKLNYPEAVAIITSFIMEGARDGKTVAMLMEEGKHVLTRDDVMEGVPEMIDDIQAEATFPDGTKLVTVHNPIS

Row | Structure (SMILES) | DPPH % Scavenging ([1]; 25 μM) [%] | DPPH % Scavenging ([1]; 50 μM) [%] | DPPH % Scavenging ([1]; 75 μM) [%] | DPPH % Scavenging ([1]; 100 μM) [%] | IC50 [1] | Types of inhibition (urease) [2] | IC50 [2] [µM] | ABTS % Scavenging ([3]; 10 μM) [%] | ABTS % Scavenging ([3]; 20 μM) [%] | ABTS % Scavenging ([3]; 30 μM) [%] | ABTS % Scavenging ([3]; 40 μM) [%] | ABTS % Scavenging ([3]; 50 μM) [%] | IC50 [3] | Type of Inhibition (α-glucosidase and α-amylase) [4] | IC50 [5] [µM] | superoxide anion % scavenging ([6]; 25 μM) [%] | superoxide anion % scavenging ([6]; 50 μM) [%] | superoxide anion % scavenging ([6]; 75 μM) [%] | superoxide anion % scavenging ([6]; 100 μM) [%] | IC50 [6] | also measured
1 | COc1ccc(S(=O)(=O)N(Cc2ccccc2)c2nccs2)cc1 [Compound 20, N-Benzyl-4-methoxy-N-(thiazol-2-yl)benzenesulfonamide] | 35.2 ± 0.1 | 49.2 ± 0.01 | 56.3 ± 0.83 | 80.2 ± 0.01 | 43.5 ± 0.03 µM | Competitive | 20.6 ± 0.41 | 15.04 ± 0.2 | 22.02 ± 0.05 | 45.08 ± 0.06 | 61.01 ± 0.03 | 82.03 ± 0.07 | 38.01 ± 0.06 µM | Non-competitive | 22.1 ± 0.35 | 31 ± 0.02 | 54 ± 0.12 | 79 ± 0.22 | 85 ± 0.25 | 40 ± 0.06 µM | 
2 | O=S(=O)(c1ccc(F)cc1)N(Cc1ccccc1)c1nccs1 [Compound 24, N-benzyl-4-fluoro-N-(thiazol-2-yl)benzenesulfonamide] | 21.3 ± 0.18 | 44.1 ± 0.55 | 75.1 ± 0.30 | 89.4 ± 0.35 | 62.5 ± 0.07 µM | Competitive | 32.11 ± 0.13 | 25.11 ± 0.11 | 33.6 ± 0.55 | 44.31 ± 0.17 | 48.23 ± 0.51 | 76.23 ± 0.22 | 42.12 ± 0.21 µM | Non-competitive | 40.88 ± 0.26 | 33 ± 0.21 | 45 ± 0.35 | 84 ± 0.25 | 97 ± 0.15 | 59 ± 0.16 µM | inhibition against both enzymes (α-glucosidase and α-amylase), in words [4]: weak inhibition
3 | C=CCN(c1nccs1)S(=O)(=O)c1ccc(Br)cc1 [Compound 28, N-Allyl-4-bromo-N-(thiazol-2-yl)benzenesulfonamide] | 48.2 ± 0.09 | 70.7 ± 0.01 | 85.3 ± 0.3 | 91.2 ± 0.06 | ~48.4 µM and 48.4 µM | Non-competitive | 29.55 ± 0.12 | 10.01 ± 0.02 | 27.3 ± 0.05 | 48.08 ± 0.9 | 55.7 ± 0.22 | 99.06 ± 0.25 | ~35 µM and 35 µM | Competitive | 36.1 ± 0.43 | 25 ± 0.02 | 66 ± 0.11 | 77 ± 0.18 | 99 ± 0.31 | ~39 µM and 39 µM | 
4 | C=CCN(c1nccs1)S(=O)(=O)c1ccc(C)cc1 [Compound 26, N-Allyl-4-methyl-N-(thiazol-2-yl)benzenesulfonamide] | 43.2 ± 0.8 | 74.8 ± 0.3 | 88.5 ± 0.1 | 99.2 ± 0.2 | ~38.3 µM and 38.3 µM | Non-competitive | 30.11 ± 0.07 | 09.02 ± 0.03 | 24.03 ± 0.01 | 43.08 ± 0.09 | 75.07 ± 0.02 | 96.06 ± 0.21 | ~33 µM and 33 µM | Competitive | 38.2 ± 0.36 | 27 ± 0.07 | 63 ± 0.01 | 73 ± 0.11 | 94 ± 0.51 | ~36 µM and 36 µM | 
5 | CN(c1nccs1)S(=O)(=O)c1ccc(Br)cc1 [Compound 35, 4-Bromo-N-methyl-N-(thiazol-2-yl)benzenesulfonamide] | 28.1 ± 0.04 | 34.4 ± 0.8 | 61.5 ± 0.03 | 89.1 ± 0.6 | 53.1 ± 0.11 µM | Competitive | 18.7 | 33.02 ± 0.08 | 31.05 ± 0.01 | 43.01 ± 0.03 | 62.2 ± 0.09 | 105.13 ± 0.11 | 38.01 ± 0.13 µM | Competitive | 20.21 ± 0.19 | 27 ± 0.12 | 53 ± 0.05 | 64 ± 0.04 | 89 ± 0.28 | ~38 µM and 38 µM | inhibition against both enzymes (α-glucosidase and α-amylase), in words [4]: weak inhibition
6 | O=S(=O)(c1ccc(Cl)cc1)N(Cc1ccccc1)c1nccs1 [Compound 23, N-benzyl-4-chloro-N-(thiazol-2-yl)benzenesulfonamide] | 32.6 ± 0.21 | 57.3 ± 0.01 | 70.5 ± 0.16 | 93.05 ± 0.32 | 49.15 ± 0.05 µM | Non-competitive | 25.1 ± 0.28 | 19.5 ± 0.05 | 39.5 ± 0.24 | 55.13 ± 0.13 | 76.01 ± 0.5 | 93.03 ± 0.31 | 30.01 ± 0.11 µM | Non-competitive | 28.02 ± 0.07 | 39 ± 0.3 | 60 ± 0.56 | 89 ± 0.07 | 103 ± 0.19 | 47 ± 0.11 µM | 
7 | CN(c1nccs1)S(=O)(=O)c1ccc(Cl)cc1 [Compound 37, 4-Chloro-N-methyl-N-(thiazol-2-yl)benzenesulfonamide] | 19 ± 0.17 | 42.4 ± 0.8 | 66.8 ± 0.15 | 99.1 ± 0.21 | 57.1 ± 0.11 µM | Competitive | 21.02 ± 0.21 | 30.22 ± 0.22 | 41.25 ± 0.11 | 48.01 ± 0.12 | 65.5 ± 0.07 | 99.03 ± 0.15 | 34.11 ± 0.16 µM | Non-competitive | 25.4 ± 0.31 | 37 ± 0.21 | 43 ± 0.6 | 67 ± 0.03 | 99 ± 0.15 | 54 ± 0.15 µM | inhibition against both enzymes (α-glucosidase and α-amylase), in words [4]: weak inhibition
